# Laboratory results reported in ChEMBL document CHEMBL2417493, “Novel cycloalkylthiophene-imine derivatives bearing benzothiazole scaffold: synthesis, characterization and antiviral activity evaluation” (Bioorg Med Chem Lett, 2013).
# Active and inactive are the calls of the source. No cut-off for these calls is given here.
# What was measured:
# unidentified adenovirus [1] = assay: Antiviral activity against Adenovirus type 7 infected in human HeLa cells assessed as inhibition of virus-induced cytopathogenicity after 48 hrs by crystal violet staining method; type: functional, organism-based; details: for EC50: unidentified adenovirus, type 7, HeLa, 48 h
# Procedure, shortened: (§1)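 Virus–cell pairings were EV71 in RD, CVB5 in HepG2, ADV7 in HeLa and influenza A H1N1 in MDCK. Compounds were added […], and total infectivity was read by crystal violet staining. EC50 is the concentration reducing viral replication by 50%. Values are mean SD of three independent experiments.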
# Coxsackievirus B5 [2] = assay: Antiviral activity against Coxsackievirus B5 infected in human HepG2 cells assessed as inhibition of virus-induced cytopathogenicity at 32 ug/ml after 48 hrs by crystal violet staining method; type: functional; details: for inhibition at 32 µg/mL: Enterovirus B, HepG2, 48 h
# Procedure, shortened: (§2)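 Single-concentration screen with these pairings: RD/EV71, HepG2/CVB5, HeLa/ADV7, MDCK/H1N1. Cells were infected and kept 48 h in the presence of compound at one fixed concentration; some EV71 tests used the lower level. Inhibition of virus proliferation was read by crystal violet staining.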
# Influenza A virus [3] = assay: Antiviral activity against influenza A virus H1N1 infected in dog MDCK cells assessed as inhibition of virus-induced cytopathogenicity at 32 ug/ml after 48 hrs by crystal violet staining method; type: functional, organism-based; procedure, shortened: as §2
# [4] = Cytotoxicity against human HepG2 cells after 72 hrs by MTT assay; type: cell-based
# Procedure, shortened: (§3)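 MTT assay on RD (rhabdomyosarcoma), HepG2 and HeLa cell lines. CC50 is the concentration that cut cell viability by 50% relative to 0.1% DMSO-treated mock-control cells. Values are mean and SD of three independent experiments.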
# [5] = Selectivity index, ratio of CC50 for human HepG2 cells to EC50 for Coxsackievirus B5 infected in human HepG2 cells; type: toxicity, cell-based; details: read-out: Ratio CC50/EC50
# Procedure, shortened: (§4)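 Antiviral pairings were EV71 in RD cells, CVB5 in HepG2 cells and ADV7 in HeLa cells. Compounds were added […], and total infectivity was read by crystal violet staining. EC50 is the concentration that cut viral replication by 50%. CC50 came from MTT relative to 0.1% DMSO mock control. SI = CC50/EC50. Data are from three independent experiments.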
# Coxsackievirus B5 [6] = assay: Antiviral activity against Coxsackievirus B5 infected in human HepG2 cells assessed as inhibition of virus-induced cytopathogenicity after 48 hrs by crystal violet staining method; type: functional, organism-based; details: for EC50: Enterovirus B, HepG2, 48 h; procedure, shortened: as §1
# unidentified adenovirus [7] = assay: Antiviral activity against Adenovirus type 7 infected in human HeLa cells assessed as inhibition of virus-induced cytopathogenicity at 32 ug/ml after 48 hrs by crystal violet staining method; type: functional; details: for inhibition at 32 µg/mL: type 7, HeLa; procedure, shortened: as §2
# Enterovirus [8] = assay: Antiviral activity against Enterovirus 71 infected in human rhabdomyosarcoma cells assessed as inhibition of virus-induced cytopathogenicity at 32 ug/ml after 48 hrs by crystal violet staining method; type: functional; details: for inhibition at 32 µg/mL: Enterovirus, 71, 48 h; procedure, shortened: as §2
# Enterovirus [9] = assay: Antiviral activity against Enterovirus 71 infected in human rhabdomyosarcoma cells assessed as inhibition of virus-induced cytopathogenicity after 48 hrs by crystal violet staining method; type: functional, organism-based; details: for EC50: Enterovirus, 71, 48 h; procedure, shortened: as §1
# [10] = Cytotoxicity against human rhabdomyosarcoma cells after 72 hrs by MTT assay; type: cell-based, Rhabdomyosarcoma cell; procedure, shortened: as §3
# [11] = Cytotoxicity against human HeLa cells after 72 hrs by MTT assay; type: cell-based; procedure, shortened: as §3
# Influenza A virus [12] = assay: Antiviral activity against influenza A virus H1N1 infected in dog MDCK cells assessed as inhibition of virus-induced cytopathogenicity after 48 hrs by crystal violet staining method; type: functional, organism-based; procedure, shortened: as §1
# [13] = Selectivity index, ratio of CC50 for human HeLa cells to EC50 for Adenovirus type 7 infected in human HeLa cells; type: toxicity, cell-based; details: read-out: Ratio CC50/EC50; procedure, shortened: as §4
# [14] = Selectivity index, ratio of CC50 for human rhabdomyosarcoma cells to EC50 for Enterovirus 71 infected in human rhabdomyosarcoma cells; type: toxicity; details: read-out: Ratio CC50/EC50; procedure, shortened: as §4
# Enterovirus [15] = assay: Antiviral activity against Enterovirus 71 infected in human rhabdomyosarcoma cells assessed as inhibition of virus-induced cytopathogenicity at 16 ug/ml after 48 hrs by crystal violet staining method; type: functional; details: Enterovirus, 71, 48 h; procedure, shortened: as §2
SMILES,inhibition (INH) (unidentified adenovirus [1]),inhibition (Coxsackievirus B5 [2]),inhibition (Influenza A virus [3]),CC50 at 72 h [4],selectivity ratio [5],EC50 (Coxsackievirus B5 [6]),inhibition (unidentified adenovirus [7]),inhibition (Enterovirus [8]),inhibition (INH) (Enterovirus [9]),CC50 at 72 h [10],CC50 at 72 h [11],inhibition (INH) (Influenza A virus [12]),EC50 (unidentified adenovirus [1]),selectivity ratio [13],EC50 (Enterovirus [9]),selectivity ratio [14],inhibition (INH) (Coxsackievirus B5 [6]),other results
O=[N+]([O-])c1ccccc1/C=N/c1sc2c(c1-c1nc3ccccc3s1)CCCC2,<50%,Active,Active,393 µg/mL,35,11.2 µg/mL,Active,Active,<50%,255 µg/mL,369 µg/mL,<50%,–,–,–,–,–,–
Fc1ccc(/C=N/c2sc3c(c2-c2nc4ccccc4s2)CCC3)cc1,<50%,Active,Active,302 µg/mL,19.4,15.5 µg/mL,Active,Active,<50%,290 µg/mL,372 µg/mL,<50%,–,–,–,–,–,–
C(=C\c1ccccc1)/C=N/c1sc2c(c1-c1nc3ccccc3s1)CCCC2,<50%,Active,Active,467 µg/mL,31.6,14.7 µg/mL,Active,Active,<50%,207 µg/mL,389 µg/mL,<50%,–,–,–,–,–,–
NC(=O)c1ncn([C@@H]2O[C@H](CO)[C@@H](O)[C@H]2O)n1 [RIBAVIRIN],–,–,–,> 500 µg/mL,> 20,22.3 µg/mL,–,–,–,> 500 µg/mL,> 500 µg/mL,–,27.8 µg/mL,> 15,49.2 µg/mL,> 10,–,–
Nc1sc2c(c1-c1nc3cc(Cl)ccc3s1)CCC2,–,–,–,67.8 µg/mL,10.4,6.4 µg/mL,–,–,–,59.1 µg/mL,75.1 µg/mL,<50%,9.8 µg/mL,7.6,1.2 µg/mL,46.9,–,inhibition (unidentified adenovirus [1]): Dose-dependent effect; inhibition (Coxsackievirus B5 [6]): Dose-dependent effect; inhibition (Enterovirus [9]): Dose-dependent effect
Oc1ccccc1/C=N/c1sc2c(c1-c1nc3ccccc3s1)CCC2,–,–,Active,156 µg/mL,13.8,11.1 µg/mL,–,–,–,100 µg/mL,168 µg/mL,<50%,17.4 µg/mL,9.6,7.9 µg/mL,12.6,–,inhibition at 32 µg/mL (Coxsackievirus B5 [2]): 60%; inhibition at 32 µg/mL (unidentified adenovirus [7]): 60%; inhibition at 32 µg/mL (Enterovirus [8]): 50%
C(=N\c1sc2c(c1-c1nc3ccccc3s1)CCCC2)/c1ccccc1,–,–,Active,308 µg/mL,9.3,32.9 µg/mL,–,–,–,71.1 µg/mL,333 µg/mL,<50%,12.5 µg/mL,26.5,14.2 µg/mL,4.9,–,inhibition at 32 µg/mL (Coxsackievirus B5 [2]): 60%; inhibition at 32 µg/mL (unidentified adenovirus [7]): 60%; inhibition at 32 µg/mL (Enterovirus [8]): 60%
C(=N\c1sc2c(c1-c1nc3ccccc3s1)CCCC2)/c1ccc2c(c1)OCO2,<50%,Active,Active,329 µg/mL,–,–,Active,Active,–,299 µg/mL,568 µg/mL,<50%,–,–,32.6 µg/mL,9.1,<50%,–
Nc1sc2c(c1-c1nc3cc(Cl)ccc3s1)CCCC2,–,–,–,93.7 µg/mL,26.7,3.5 µg/mL,–,–,–,43.5 µg/mL,107 µg/mL,<50%,5 µg/mL,20.9,1.3 µg/mL,33.7,–,inhibition (unidentified adenovirus [1]): Dose-dependent effect; inhibition (Coxsackievirus B5 [6]): Dose-dependent effect; inhibition (Enterovirus [9]): Dose-dependent effect
C(=N\c1sc2c(c1-c1nc3ccccc3s1)CCC2)/c1ccc2c(c1)OCO2,<50%,Active,Active,356 µg/mL,–,–,Active,Active,<50%,310 µg/mL,449 µg/mL,<50%,–,–,–,–,<50%,–
Clc1ccc2sc(-c3c(/N=C/C=C/c4ccccc4)sc4c3CCCC4)nc2c1,<50%,Active,Active,114 µg/mL,–,–,Active,Active,<50%,212 µg/mL,150 µg/mL,<50%,–,–,–,–,<50%,–
Clc1ccc(/C=N/c2sc3c(c2-c2nc4ccccc4s2)CCC3)c(Cl)c1,<50%,Active,Active,310 µg/mL,–,–,Active,Active,<50%,160 µg/mL,345 µg/mL,<50%,–,–,–,–,<50%,–
Fc1ccc(/C=N/c2sc3c(c2-c2nc4ccccc4s2)CCCC3)cc1,–,–,Active,324 µg/mL,33.2,9.7 µg/mL,–,–,–,230 µg/mL,277 µg/mL,<50%,21.1 µg/mL,13.1,6.9 µg/mL,32.8,–,inhibition (unidentified adenovirus [1]): Dose-dependent effect; inhibition at 32 µg/mL (Coxsackievirus B5 [2]): 60%; inhibition (Coxsackievirus B5 [6]): Dose-dependent effect; inhibition at 32 µg/mL (unidentified adenovirus [7]): 60%; inhibition (Enterovirus [9]): Dose-dependent effect; inhibition at 16 µg/mL (Enterovirus [15]): 60%
Oc1ccccc1/C=N/c1sc2c(c1-c1nc3cc(Cl)ccc3s1)CCC2,<50%,Active,Active,210 µg/mL,–,–,Active,Active,–,269 µg/mL,251 µg/mL,<50%,–,–,13.9 µg/mL,19.2,<50%,–
Fc1ccccc1/C=N/c1sc2c(c1-c1nc3ccccc3s1)CCCC2,<50%,Active,Active,398 µg/mL,–,–,Active,Active,<50%,319 µg/mL,426 µg/mL,<50%,–,–,–,–,<50%,–
Nc1sc2c(c1-c1nc3ccccc3s1)CCCC2,<50%,–,–,163 µg/mL,11.9,14.5 µg/mL,–,–,–,253 µg/mL,475 µg/mL,<50%,–,–,14.1 µg/mL,17.8,–,–
Clc1ccc(/C=N/c2sc3c(c2-c2nc4ccccc4s2)CCC3)cc1,<50%,Active,Active,430 µg/mL,–,–,Active,Active,<50%,342 µg/mL,380 µg/mL,<50%,–,–,–,–,<50%,–
C(=C\c1ccccc1)/C=N/c1sc2c(c1-c1nc3ccccc3s1)CCC2,<50%,Active,Active,215 µg/mL,–,–,Active,Active,<50%,122 µg/mL,100 µg/mL,<50%,–,–,–,–,<50%,–
